Compounds with a hit are over-represented: about 2.3% of the library has one in this group of screens.
SR-BI uptake up: enhances SR-BI lipid uptake from DiI-HDL. CHO ldlA[mSR-BI] cells, DiI-HDL uptake fluorescence, 3 h; 100 = double the neutral-control signal. activation, % at 12.5 µM. 320,000 compounds, 0.096% hits;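 active = mean replicate activation of at least 60% and every replicate at or above 60%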;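 note: 0% = median plate neutral-control signal and 100% = twice that signal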
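Material: SR-BI-overexpressing, LDLR-lacking CHO cells; schedule: compound exposure 3 h, 37 °C; reagent: DiI-labelled HDL at 10 µg/mL final; technique: bottom-read fluorescence, 550/595 nm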
CAL PDZ FP-1: blocks peptide binding to human CAL PDZ domain; Q9HD26; purified CAL PDZ, TMR-peptide fluorescence polarization, 1 h; inhibition, % at 20 µM; 330,000 compounds, 0.02% hits;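 active = highest replicate inhibition of at least 40%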;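 note: plate controls were DMSO neutral control wells for no effect and unlabeled competitor peptide control wells for full effect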
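Material – purified CerCALP PDZ construct · Detection – FP readout, S and P plane fluorescence · Measure – percent inhibition from loss of millipolarization · Controls – unlabelled peptide for full inhibition, DMSO wells as neutral · Probe or stimulus – TMR-labelled reporter peptide T*-PRC34 bound in PDZ groove · Times – 1 h at RT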
ATG4B inh: ATG4B (human) cysteine protease inhibition; ATG4B cleavage of LC3-PLA2, NBD-HPC fluorescence, 1 h; inhibition, % at 8.33 µM; 340,000 compounds, 0.51% hits; in the data active = inhibition above about 40%
CAL PDZ FP-2: blocks peptide binding to the human CAL PDZ domain | purified CAL PDZ, TMR-peptide fluorescence polarization, 1 h | inhibition, % at 24.9 µM | 300,000 compounds, 0.92% hits | AID 602252;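 active = mean inhibition of at least 30% with at least half of replicates also reaching 30%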;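 note: 0% = DMSO neutral control and 100% = excess unlabeled competitor peptide PRC23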
SR-BI HDL uptake: mouse SR-BI HDL lipid transfer inhibition; Q61009; 320,000 compounds, 0.96% hits; inhibition, % at 12.5 µM; ldlA[mSR-BI] CHO cells, DiI-HDL uptake fluorescence, 3 h;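 active = mean replicate inhibition of at least 70% and a set share of replicates each scoring 70 or more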;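 note: 0% = median of neutral control wells and 100% = median of positive control wells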
Target sequence (Q61009 whole entry, looked up): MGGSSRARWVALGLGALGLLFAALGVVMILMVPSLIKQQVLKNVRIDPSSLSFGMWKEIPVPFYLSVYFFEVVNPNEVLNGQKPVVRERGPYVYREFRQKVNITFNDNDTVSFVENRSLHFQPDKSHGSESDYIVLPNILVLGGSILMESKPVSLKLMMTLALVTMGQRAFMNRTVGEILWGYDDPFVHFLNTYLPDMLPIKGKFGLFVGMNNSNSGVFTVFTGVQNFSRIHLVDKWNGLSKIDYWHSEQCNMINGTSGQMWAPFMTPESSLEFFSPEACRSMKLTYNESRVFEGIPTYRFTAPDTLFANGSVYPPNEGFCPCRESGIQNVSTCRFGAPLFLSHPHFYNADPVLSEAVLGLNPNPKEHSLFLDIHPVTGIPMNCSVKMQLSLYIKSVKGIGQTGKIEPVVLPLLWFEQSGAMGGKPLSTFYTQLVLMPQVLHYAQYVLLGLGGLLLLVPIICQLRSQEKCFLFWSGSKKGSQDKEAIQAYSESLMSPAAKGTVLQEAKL
ATG4B conf: confirmation of human ATG4B inhibitors | shares compounds with ATG4B inh | ATG4B protease fluorescent substrate cleavage assay | inhibition, % at 8.33 µM | 320 compounds, 92% hits | AID 504757; in the data active = inhibition above about 39%
PLA2 counter: PLA2 (human) inhibition in ATG4B counter-screen; purified PLA2, NBD-C6-HPC fluorescence, 45 min; 1,600 compounds, 66% hits; inhibition, % at 8.33 µM; AID 588402; shares compounds with ATG4B inh; in the data active = inhibition above about 50%
Target sequence (P04054 whole entry, looked up): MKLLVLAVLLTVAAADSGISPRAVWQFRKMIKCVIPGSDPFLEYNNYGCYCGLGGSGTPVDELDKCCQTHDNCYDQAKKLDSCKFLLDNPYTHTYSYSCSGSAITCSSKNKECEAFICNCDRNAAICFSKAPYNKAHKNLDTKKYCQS
Active calls of the source: *.

Screening Cc1sc2nc(C3CC3)nc(SCC(=O)N3CC(=O)Nc4ccccc43)c2c1C returned SR-BI uptake up -29.6, CAL PDZ FP-1 -0.7, ATG4B inh 68.8*, CAL PDZ FP-2 -0.8, SR-BI HDL uptake 29.6 and PLA2 counter 76.6*.
Screening Cc1cc(C)nc(SCc2ccc(C(=O)N/N=C3\CC(C)CC(C)(C)C3)cc2)n1 (configuration not stated) returned SR-BI uptake up 7.4, CAL PDZ FP-1 -1.0, ATG4B inh 47.3*, SR-BI HDL uptake -7.4, ATG4B conf 75.7* and PLA2 counter 45.7.
Screening CCOc1cc(C(c2c(C)[nH][nH]c2=O)c2c(C)[nH][nH]c2=O)ccc1OS(=O)(=O)c1ccccc1 returned SR-BI uptake up 15.2, CAL PDZ FP-1 -0.2, ATG4B inh -6.8, CAL PDZ FP-2 -0.5 and SR-BI HDL uptake -15.2.
For CCc1cc2c(=O)c(-c3ccc4c(c3)OCCO4)coc2c(CN2CCCCC2C)c1O (configuration not stated) the results were SR-BI uptake up -50.0, CAL PDZ FP-1 -0.5, ATG4B inh -0.6 and SR-BI HDL uptake 56.5.
Cc1ccccc1C(=O)c1cccn1CC(=O)NCCCN1CCCCC1 was read as SR-BI uptake up 14.5, CAL PDZ FP-1 -1.4, ATG4B inh 5.3, CAL PDZ FP-2 -2.9 and SR-BI HDL uptake -14.5.
For CCOc1ccc(C(=O)Nc2ccccc2-c2ccccc2)cc1Cl the results were SR-BI uptake up -41.5, CAL PDZ FP-1 -4.3, ATG4B inh 45.2*, SR-BI HDL uptake 41.5 and PLA2 counter 48.1.
For O=C(c1ccc(COc2ccccc2Br)cc1)N1CCCCCC1 the results were SR-BI uptake up -23.8, CAL PDZ FP-1 -2.4, ATG4B inh 43.8*, CAL PDZ FP-2 -6.1, SR-BI HDL uptake 23.8 and PLA2 counter 55.4*.
CCOc1ccc(N(Cc2ccc(OC)cc2)C(=O)c2ccco2)cc1 was read as SR-BI uptake up -18.3, CAL PDZ FP-1 -1.2, ATG4B inh 9.8, CAL PDZ FP-2 -0.5 and SR-BI HDL uptake 18.3.
`CN(C)C(CNC(=O)c1ccc(NC(=O)CC#N)cc1)c1ccccc1` (configuration not stated) gave SR-BI uptake up -10.2, CAL PDZ FP-1 -4.9, ATG4B inh 46.8*, CAL PDZ FP-2 -7.2, SR-BI HDL uptake 10.2 and PLA2 counter 55.8*.
`CN1C(=O)C(N=Nc2ccccc2C(=O)O)N(C)C1=S` (configuration not stated) gave SR-BI uptake up 4.5, CAL PDZ FP-1 1.0, ATG4B inh 41.4*, CAL PDZ FP-2 -2.3, SR-BI HDL uptake -4.5, ATG4B conf 69.7* and PLA2 counter 40.4.
CC1CN=C(c2cccn2Cc2ccc(F)cc2Cl)O1 (configuration not stated) was read as SR-BI uptake up 18.0, CAL PDZ FP-1 -3.3, ATG4B inh 42.8*, CAL PDZ FP-2 -0.6, SR-BI HDL uptake -18.0 and PLA2 counter 52.6*.
For COc1ccc(CCNC(=O)CN2CCN(Cc3ccccc3F)C2=O)cc1OC the results were SR-BI uptake up 7.7, CAL PDZ FP-1 -1.6, ATG4B inh -2.1, CAL PDZ FP-2 -1.2 and SR-BI HDL uptake -7.7.
`COC(=O)c1ccc(CN2CCCC(CNC(=O)Cc3ccc(OC)cc3)C2)cc1` (configuration not stated) gave SR-BI uptake up 0.0, CAL PDZ FP-1 0.2, ATG4B inh -1.8, CAL PDZ FP-2 -4.0 and SR-BI HDL uptake 0.0.
For CC(=O)c1cccc(NC(=O)C2C3C=CC(C3=C(c3ccccc3)c3ccccc3)C2C(=O)O)c1 (configuration not stated) the results were SR-BI uptake up 0.7, CAL PDZ FP-1 -2.3, ATG4B inh 78.9*, SR-BI HDL uptake -0.7 and PLA2 counter 90.4*.
Screening COCCn1c(C)cc(C(=O)CSc2nc(C)nc3sc4c(c23)CCC4)c1C returned SR-BI uptake up -17.2, CAL PDZ FP-1 -1.4, ATG4B inh 57.4*, SR-BI HDL uptake 17.2 and PLA2 counter 36.6.
`O=C(O)c1ccccc1CSc1ccccn1` gave SR-BI uptake up 27.0, CAL PDZ FP-1 0.5, ATG4B inh -8.0, CAL PDZ FP-2 -0.8 and SR-BI HDL uptake -27.0.
Screening COc1cccc(CCN2C(=O)C(=O)N([C@@H](CNCc3ccccc3)Cc3ccccc3F)C[C@@H]2C(C)(C)C)c1 returned ATG4B inh -8.2.
For Cc1ccc(Cl)c(OCC(=O)Nc2ccc(S(=O)(=O)NC3=NCCCCC3)cc2)c1 the results were SR-BI uptake up -17.8, CAL PDZ FP-1 -0.7, ATG4B inh -3.1, CAL PDZ FP-2 -5.7 and SR-BI HDL uptake 17.8.
For COc1ccc(NC(=O)CS(=O)(=O)Cc2ccccc2)c([N+](=O)[O-])c1 the results were SR-BI uptake up 12.0, CAL PDZ FP-1 -0.1, ATG4B inh -2.9 and SR-BI HDL uptake -12.0.
Screening CC1CCCN(C(=S)NC2CCCC2)C1 (configuration not stated) returned SR-BI uptake up 11.3, CAL PDZ FP-1 0.1, ATG4B inh -7.1, CAL PDZ FP-2 -1.5 and SR-BI HDL uptake -11.3.
Cc1cccn2c(=O)c(/C=C(\C#N)C(=O)NCc3ccco3)c(N3CCCC(C)C3)nc12 (configuration not stated) was read as SR-BI uptake up -67.0, CAL PDZ FP-1 -2.8, ATG4B inh 51.3*, CAL PDZ FP-2 -3.6, SR-BI HDL uptake 67.0 and PLA2 counter 67.5*.
COc1ccc(/C=N/N(C(C)=O)c2nc(-c3ccc(C)cc3)cs2)cc1 was read as SR-BI uptake up -36.5, ATG4B inh -9.7, CAL PDZ FP-2 -5.0 and SR-BI HDL uptake 36.5.
Screening O/N=C(/c1ccc(F)cc1)C1CC1c1c(F)cccc1Cl (configuration not stated) returned SR-BI uptake up -12.4, CAL PDZ FP-1 0.2, ATG4B inh 48.0*, CAL PDZ FP-2 -3.3, SR-BI HDL uptake 12.4 and PLA2 counter 46.9.
O=C(Nc1ccccc1)c1ccc(NCCc2ccccc2)c([N+](=O)[O-])c1 was read as SR-BI uptake up -50.4, CAL PDZ FP-1 -0.2, ATG4B inh -3.5, CAL PDZ FP-2 -13.5 and SR-BI HDL uptake 50.5.
For O=C(N/N=C/C=C/c1ccccc1[N+](=O)[O-])c1cc(-c2ccccc2)n[nH]1 the results were SR-BI uptake up -31.9, CAL PDZ FP-1 -3.6, ATG4B inh 47.0*, CAL PDZ FP-2 0.9, SR-BI HDL uptake 31.9 and PLA2 counter 25.1.
`COc1ccccc1CNC(=O)c1ccc2c(=O)n3c(nc2c1)CCCCC3` gave SR-BI uptake up -42.0, CAL PDZ FP-1 -0.4, ATG4B inh 5.7 and SR-BI HDL uptake 42.0.
